Measured values taken from ChEMBL document CHEMBL4813982, “Novel pyrazolo[4,3-d]pyrimidine microtubule targeting agents (MTAs): Synthesis, structure-activity relationship, in vitro and in vivo evaluation as antitumor agents” (Bioorg Med Chem Lett, 2021).
Each block holds one molecule with its values, some of them ahead of it. Active and inactive are the calls of the source. The calls are words filed in the database; no cut-off is given here.

Legend:
[1] = molecular target: T1, Tubulin (Homo sapiens) (UniProt P68371+Q9H4B7+P0DPH7+P68366+Q13509+Q71U36+P04350+Q3ZCM7+P07437+P68363+Q9BQE3+Q6PEY2+Q13885+Q9BVA1+Q9BUF5); test: Inhibition of [3H]colchicine binding to tubulin (unknown origin) at 5 uM relative to control; format: protein-complex assay
[2] = molecular target: Tubulin; test: Inhibition of tubulin assembly (unknown origin); format: protein-complex assay, Homo sapiens
[3] = molecular target: T1, Tubulin (Homo sapiens); test: Inhibition of [3H]colchicine binding to tubulin (unknown origin) at 0.5 uM relative to control; format: protein-complex assay
[4] = system: NCI/ADR-RES; test: Antiproliferative activity against human NCI/ADR-RES cells overexpressing Pgp; format: functional, cell-based
[5] = system: OVCAR-8; test: Antiproliferative activity against human OVCAR-8 cells; format: functional, cell-based
[6] = Resistance ratio of IC50 for antiproliferative activity against human NCI/ADR-RES cells expressing Pgp to IC50 for antiproliferative activity against human OVCAR-8 cells; format: functional
Procedure, shortened: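 Resistance ratio: IC50 in Pgp-overexpressing NCI/ADR-RES cells divided by IC50 in parental OVCAR-8 cells.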

[7] = system: MCF7; test: Antitumor activity against human MCF7 cells expressing TUBB3 xenografted in athymic mouse assessed as reduction in tumor growth at 10 mg/kg administered twice in a week; format: functional, organism-based
[8] = system: MCF7; test: Antiproliferative activity against human MCF7 cells expressing TUBB3; format: functional, cell-based
[9] = system: MCF7; test: Antiproliferative activity against human MCF7 cells; format: functional, cell-based
[10] = Toxicity in athymic mouse xenografted with human MCF7 cells expressing TUBB3 assessed as effect on body weight at 10 mg/kg administered twice in a week; format: organism-based; conditions: in vivo
[11] = system: MCF7; test: Potency index, ratio of EC50 of paclitaxel to EC50 of compound for antiproliferative activity against human MCF7 cells; format: functional
[12] = Resistance ratio of EC50 for antiproliferative activity against human MCF7 cells expressing TUBB3 to EC50 for antiproliferative activity against human MCF7 cells; format: functional
Procedure, shortened: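 Resistance ratio: EC50 in MCF-7 cells overexpressing βIII-tubulin divided by EC50 in parental wild-type MCF-7 cells.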

[13] = system: MCF7; test: Potency index, ratio of EC50 of paclitaxel to EC50 of compound for antiproliferative activity against human MCF7 cells expressing TUBB3; format: functional

SMILES: CSc1ccc(N(C)c2nc(Cl)nc3cnn(C)c23)cc1
inhibition [3]: 64% | inhibition [1]: 93% | IC50 [4]: 17 nM | IC50 [5]: 31 nM | Ratio IC50 [6]: 0.54 | IC50 [2]: 820 nM

SMILES: CCOc1ccc(N(C)c2nc(Cl)nc3cnn(C)c23)cc1
Ratio EC50 [11]: 25 | inhibition [3]: 88% | Ratio EC50 [12]: 1.3 | EC50 [8]: 9.7 nM | inhibition [1]: 99% | IC50 [4]: 4 nM | Ratio EC50 [13]: 220 | IC50 [5]: 2 nM | Ratio IC50 [6]: 2 | EC50 [9]: 7.7 nM | IC50 [2]: 420 nM

SMILES: COc1ccc(N(C)c2nc(Cl)nc3cnn(C)c23)cc1F
Ratio EC50 [11]: 100 | inhibition [3]: 77% | Ratio EC50 [12]: 1.6 | EC50 [8]: 2.6 nM | inhibition [1]: 97% | IC50 [4]: 7 nM | Ratio EC50 [13]: 600 | IC50 [5]: 9 nM | Ratio IC50 [6]: 0.77 | EC50 [9]: 1.7 nM | IC50 [2]: 740 nM

Now from value to molecule, other results behind:

inhibition [1]: 43%
SMILES: COc1ccc2c(c1)CCCN2c1nc(C)nc2c(Cc3ccccc3)c[nH]c12

IC50 [2]: 21000 nM
SMILES: COc1ccc(N(C)c2nc(C)nc3c(Cc4ccccc4)c[nH]c23)cc1

EC50 [8]: 2070 nM | IC50 [5]: 5.3 nM | EC50 [9]: 194 nM
SMILES: CC(=O)O[C@H]1C(=O)[C@@]2(C)[C@H]([C@H](OC(=O)c3ccccc3)[C@]3(O)C[C@H](OC(=O)[C@H](O)[C@@H](NC(=O)c4ccccc4)c4ccccc4)C(C)=C1C3(C)C)[C@]1(OC(C)=O)CO[C@@H]1C[C@@H]2O [PACLITAXEL]
TGI [7]: Active | Activity [10]: Toxic

inhibition [1]: 0%
SMILES: COc1ccc(Nc2nc(C)nc3cc[nH]c23)cc1

inhibition [1]: 85% | IC50 [5]: 49 nM | IC50 [2]: 1100 nM
SMILES: CC(C)Oc1ccc(N(C)c2nc(Cl)nc3cnn(C)c23)cc1
IC50 [4]: 44 nM | Ratio IC50 [6]: 0.89
